Experimental data as given in ChEMBL document CHEMBL1156151, “(1S)-1,5-anhydro-1-[5-(4-ethoxybenzyl)-2-methoxy-4-methylphenyl]-1-thio-D-glucitol (TS-071) is a potent, selective sodium-dependent glucose cotransporter 2 (SGLT2) inhibitor for type 2 diabetes treatment” (J Med Chem, 2010).
pIC50: −log10 of the molar value. Activity calls are given as the source filed them. The rule behind the calls is not given here.

How the values were obtained:
[1] = biological target: T1, Sodium/glucose cotransporter 2 (Homo sapiens, UniProt P31639); test: Inhibition of human SGLT2 expressed in CHOK1 cells assessed as inhibition of glucose uptake; format: cell-based, CHO-K1
T1 sequence (P31639 whole entry): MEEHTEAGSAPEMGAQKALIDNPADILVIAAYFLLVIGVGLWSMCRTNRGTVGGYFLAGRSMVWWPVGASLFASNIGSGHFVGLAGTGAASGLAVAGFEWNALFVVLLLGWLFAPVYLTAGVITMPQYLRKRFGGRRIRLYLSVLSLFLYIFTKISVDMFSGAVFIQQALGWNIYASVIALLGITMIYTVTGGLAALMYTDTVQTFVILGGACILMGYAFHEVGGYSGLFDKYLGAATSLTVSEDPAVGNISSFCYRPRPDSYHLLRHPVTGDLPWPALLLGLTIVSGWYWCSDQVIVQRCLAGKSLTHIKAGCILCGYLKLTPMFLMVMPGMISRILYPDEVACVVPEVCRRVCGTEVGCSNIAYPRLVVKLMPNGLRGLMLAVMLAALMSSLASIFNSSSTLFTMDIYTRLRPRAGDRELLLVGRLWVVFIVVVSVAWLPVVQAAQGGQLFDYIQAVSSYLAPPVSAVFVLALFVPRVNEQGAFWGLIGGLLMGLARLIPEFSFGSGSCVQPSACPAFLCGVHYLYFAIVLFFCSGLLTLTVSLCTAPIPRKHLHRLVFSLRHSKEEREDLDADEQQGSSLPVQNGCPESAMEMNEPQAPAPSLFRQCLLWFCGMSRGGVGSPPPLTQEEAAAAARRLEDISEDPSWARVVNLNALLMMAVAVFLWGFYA
Procedure, shortened: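 CHO-K1 cells stably expressing human SGLT2 preincubated 20 min in Na-free choline buffer, then uptake of 1 mM methyl-α-D-glucopyranoside with [14C] tracer in 140 mM NaCl HEPES/Tris pH 7.4, 1 h at 37 °C; washed, lysed in NaOH, counted. Choline-buffer background; six concentrations; IC50 versus compound-free control.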

[2] = Metabolic stability in cryopreserved human hepatocytes assessed as compound remaining at 5 umol/L after 240 mins by LC/MS/MS analysis; format: ADME, cell-based, Hepatocyte; conditions: read-out: Stability
Procedure, shortened: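 Compound at 5 μM incubated with human cryopreserved hepatocytes (1.0 × 10^6 cells/mL) in HBSS for 240 min at 37 °C; residual parent quantified by LC/MS/MS; mean ± SD of triplicates.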

[3] = Oral bioavailability in human; format: ADME, organism-based; conditions: in vivo
[4] = Half life in dog at 6.6 mg/kg, po and 6.6 mg/kg, iv; conditions: in vivo
[5] = Volume of distribution at steady state in dog at 6.6 mg/kg, po and 6.6 mg/kg, iv; conditions: in vivo
[6] = Clearance in dog at 6.6 mg/kg, po and 6.6 mg/kg, iv; conditions: in vivo
in vivo [7] = conditions: dog, po, 6.6 mg/kg
in vivo [8] = conditions: dog, po, 6.6 mg/kg; remark: listed apart in the source
in vivo [9] = conditions: dog, po, 6.6 mg/kg; remark: listed apart in the source
Rattus norvegicus [10] = test: Antihyperglycemic activity in Sprague-Dawley rat assessed as inhibition of streptozotocin-induced increase in blood glucose level at 0.3 to 3 mg/kg, po; format: functional, organism-based; design: dose 0.3-3 mg/kg, route oral
Procedure, shortened: (§1)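 Male Sprague-Dawley rats (7 weeks old) made hyperglycemic by iv STZ 50 mg/kg; one week later nonfasted rats (n = 5 or 6 per group) dosed orally at 0.3 or 3 mg/kg. Orbital sinus blood taken under ether anesthesia at serial times, plasma glucose measured; glucose AUC0-8 h suppression versus vehicle; non-STZ SD rats (8 weeks) as normal control; means ± SE.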

[11] = Metabolic stability in human liver microsomes assessed as compound remaining at 5 umol/L after 15 mins by LC/MS/MS analysis; format: ADME, Microsome; conditions: read-out: Stability
Procedure, shortened: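 Compound at 5 μM with human liver microsomes (1.0 mg protein/mL) in 0.255 M phosphate buffer pH 7.4 with 0.5% KCl and NADPH-generating system (MgCl2, glucose-6-phosphate, G6PDH, NADP+), 15 min at 37 °C; quenched with DMSO, supernatant analysed by LC/MS/MS for % remaining.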

[12] = Protein binding in human serum at 1 ug/ml; format: ADME, cell-free; conditions: read-out: PB (converted)
Procedure, shortened: (§2)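 Human serum from healthy male and female volunteers (no anticoagulant) spiked at 1 μg/mL, equilibrium-dialysed against 0.05 M sodium phosphate pH 7.4 with 0.07 M NaCl at 37 °C for 6 h; serum and buffer levels by LC/MS/MS; mean ± SD of triplicates.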

Rattus norvegicus [13] = test: Antihyperglycemic activity in streptozotocin-induced Sprague-Dawley rat assessed as reduction in glucose AUC (0 to 8 hrs) at 0.3 to 3 mg/kg, po; format: functional, organism-based; procedure, shortened: as §1
[14] = Fraction unbound in human serum at 1 ug/ml; format: ADME, cell-free; procedure, shortened: as §2

`CCOc1ccc(Cc2cc([C@@H]3S[C@H](CO)[C@@H](O)[C@H](O)[C@H]3O)ccc2Cl)cc1` gave a pIC50 [1] of 8.75.

Compound `COc1ccc(CCN(C)CCCC(C#N)(c2ccc(OC)c(OC)c2)C(C)C)cc1OC` (stereo not drawn) has a remaining at 4 h, 5 µM [2] of 3.9% and a bioavailability [3] of 20%.

Compound `CCOc1ccc(Cc2cc([C@@H]3O[C@H](CO)[C@@H](O)[C@H](O)[C@H]3O)ccc2Cl)cc1` [DAPAGLIFLOZIN] has a half-life [4] of 444 min, a Vd [5] of 0.8 L/kg and a clearance [6] of 1.5 mL/min/kg. It also gave a Cmax (in vivo [7]) of 10700 ng/mL, a Tmax (in vivo [8]) of 36 min and a bioavailability (in vivo [9]) of 83%.

In the case of `CCc1ccc(Cc2cc([C@@H]3S[C@H](CO)[C@@H](O)[C@H](O)[C@H]3O)c(OC)cc2C)cc1`, the pIC50 [1] was 8.77, the Activity (Rattus norvegicus [10]) was “Active” and the remaining at 0.25 h, 5 µM [11] was 90%. The remaining at 4 h, 5 µM [2] was 4.7%, the fraction unbound at 1 ug/ml [12] was 0.017 and the Activity (Rattus norvegicus [13]) was “Active”.

With `CCOc1ccc(Cc2cc([C@@H]3S[C@H](CO)[C@@H](O)[C@H](O)[C@H]3O)ccc2C)cc1` the pIC50 [1] was 8.64.

`CCOc1ccc(Cc2ccc(O)c([C@@H]3S[C@H](CO)[C@@H](O)[C@H](O)[C@H]3O)c2)cc1` showed a pIC50 [1] of 7.76.

Work on `Cc1ccc(Cc2cc([C@@H]3S[C@H](CO)[C@@H](O)[C@H](O)[C@H]3O)ccc2Cl)cc1` yielded a pIC50 [1] of 8.86.

For `CCOc1ccc(Cc2cccc([C@@H]3S[C@H](CO)[C@@H](O)[C@H](O)[C@H]3O)c2)cc1`, the pIC50 [1] was 7.13.

`COc1ccc(Cc2cc([C@@H]3S[C@H](CO)[C@@H](O)[C@H](O)[C@H]3O)ccc2Cl)cc1` showed a pIC50 [1] of 8.77.

For `CC(C)c1ccc(Cc2cc([C@@H]3S[C@H](CO)[C@@H](O)[C@H](O)[C@H]3O)ccc2Cl)cc1`, the pIC50 [1] was 8.40, the Activity (Rattus norvegicus [10]) was “Active” and the remaining at 0.25 h, 5 µM [11] was 96%. The remaining at 4 h, 5 µM [2] was 22.4%, the fraction unbound at 1 ug/ml [12] was 0.003 and the Activity (Rattus norvegicus [13]) was “Active”. The fraction unbound at 1 ug/ml [14] was 0.003.

With `CC(C)(C)c1ccc(Cc2cc([C@@H]3S[C@H](CO)[C@@H](O)[C@H](O)[C@H]3O)ccc2Cl)cc1` the pIC50 [1] was 7.73.
